In ChEMBL document CHEMBL1151702, “Using an aryl phenanthroimidazole moiety as a conjugated flexible intercalator to improve the hybridization efficiency of a triplex-forming oligonucleotide” (Bioorg Med Chem, 2008):

Tests used:
Assay type in all cases: nucleic-acid assay
Nucleic Acid [1] = assay: Binding affinity to synthetic oligonucleotide ON20 at 1.0 uM at pH 7.0 by thermal denaturation study
Procedure, shortened: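 DNA/RNA antiparallel duplex: each strand at 1.0 µM in 10 mM sodium phosphate, 140 mM NaCl, 1 mM EDTA, pH 7.0. Heated to 80 °C for 5 min, cooled to 5 °C and held 30 min. Absorbance followed at 260 nm during a 1.0 °C/min temperature ramp; Tm is the first-derivative maximum.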

Nucleic Acid [2] = assay: Binding affinity to synthetic double stranded DNA D1 at 1.5 uM at pH 6.0 by thermal denaturation study
Procedure, shortened: (§1)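 Parallel triplex melting: target duplex assembled from strands at 1.0 µM each, TFO third strand added at 1.5 µM. Buffer 20 mM sodium cacodylate, 100 mM NaCl, 10 mM MgCl₂, at the pH of the line. Samples heated to 80 °C for 5 min, cooled to 5 °C and held 30 min. Absorbance read at 260 nm while heating at 1.0 °C/min; Tm taken as the first-derivative maximum.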

Nucleic Acid [3] = assay: Binding affinity to synthetic double stranded DNA D4 at 1.5 uM at pH 6.0 by thermal denaturation study; procedure, shortened: as §1
Nucleic Acid [4] = assay: Binding affinity to synthetic double stranded DNA D1 at 1.5 uM at pH 7.2 by thermal denaturation study; procedure, shortened: as §1
Nucleic Acid [5] = assay: Binding affinity to synthetic oligonucleotide ON18 at 1.0 uM at pH 6.0 by thermal denaturation study
Procedure, shortened: (§2)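 Duplex melting: complementary strands at 1.0 µM each in 20 mM sodium cacodylate, 100 mM NaCl, 10 mM MgCl₂, at the pH of the line. Annealed at 80 °C for 5 min, then cooled to 5 °C and held 30 min. UV absorbance read at 260 nm with heating at 1.0 °C/min; Tm is the maximum of the first-derivative curve.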

Nucleic Acid [6] = assay: Binding affinity to synthetic double stranded DNA D3 at 1.5 uM at pH 6.0 by thermal denaturation study; procedure, shortened: as §1
Nucleic Acid [7] = assay: Binding affinity to synthetic oligonucleotide ON19 at 1.0 uM at pH 6.0 by thermal denaturation study; procedure, shortened: as §2
Nucleic Acid [8] = assay: Binding affinity to synthetic double stranded DNA D1 at 1.5 uM at pH 5.0 by thermal denaturation study; procedure, shortened: as §1
Nucleic Acid [9] = assay: Binding affinity to synthetic oligonucleotide ON19 at 1.0 uM at pH 7.2 by thermal denaturation study; procedure, shortened: as §2
Nucleic Acid [10] = assay: Binding affinity to synthetic double stranded DNA D2 at 1.5 uM at pH 6.0 by thermal denaturation study; procedure, shortened: as §1

| Tm (Nucleic Acid [1]) [°C] | Tm (Nucleic Acid [2]) [°C] | Tm (Nucleic Acid [3]) [°C] | Tm (Nucleic Acid [4]) [°C] | Tm (Nucleic Acid [5]) [°C] | Tm (Nucleic Acid [6]) [°C] | Tm (Nucleic Acid [7]) [°C] | Tm (Nucleic Acid [8]) [°C] | Tm (Nucleic Acid [9]) [°C] | Tm (Nucleic Acid [10]) [°C] | SMILES |
| --- | --- | --- | --- | --- | --- | --- | --- | --- | --- | --- |
| 49.5 | 40.5 | 25.5 | 18.5 | 21.5 | 21 | 46.5 | 55 | 46 | 16.5 | Cc1cn([C@H]2C[C@H](OP(=O)(O)OC[C@H]3O[C@@H](n4ccc(N)nc4=O)C[C@@H]3OP(=O)(O)OC[C@H]3O[C@@H](n4cc(C)c(=O)[nH]c4=O)C[C@@H]3OP(=O)(O)OC[C@H]3O[C@@H](n4cc(C)c(=O)[nH]c4=O)C[C@@H]3OP(=O)(O)OC[C@H]3O[C@@H](n4cc(C)c(=O)[nH]c4=O)C[C@@H]3O[PH](O)(O)OC[C@H]3O[C@@H](n4cc(C)c(=O)[nH]c4=O)C[C@@H]3OP(=O)(O)OC[C@H]3O[C@@H](n4cc(C)c(=O)[nH]c4=O)C[C@@H]3OP(=O)(O)OC[C@H]3O[C@@H](n4cc(C)c(=O)[nH]c4=O)C[C@@H]3O)[C@@H](COC[C@H](CCOc3ccc(-c4nc5c6ccccc6c6ccccc6c5[nH]4)c4ccccc34)OP(=O)(O)O[C@H]3C[C@H](n4cc(C)c(=O)[nH]c4=O)O[C@@H]3COP(=O)(O)O[C@H]3C[C@H](n4cc(C)c(=O)[nH]c4=O)O[C@@H]3COP(=O)(O)O[C@H]3C[C@H](n4ccc(N)nc4=O)O[C@@H]3COP(=O)(O)O[C@H]3C[C@H](n4ccc(N)nc4=O)O[C@@H]3COP(=O)(O)O[C@H]3C[C@H](n4ccc(N)nc4=O)O[C@@H]3COP(=O)(O)O[C@H]3C[C@H](n4ccc(N)nc4=O)O[C@@H]3CO)O2)c(=O)[nH]c1=O |
| – | 45.5 | 28.5 | 28 | 33.5 | 34.5 | 46.5 | 59 | 45.5 | 27 | Cc1cn([C@H]2C[C@H](OP(=O)(O)OC[C@H]3O[C@@H](n4ccc(N)nc4=O)C[C@@H]3OP(=O)(O)OC[C@H]3O[C@@H](n4cc(C)c(=O)[nH]c4=O)C[C@@H]3OP(=O)(O)OC[C@H]3O[C@@H](n4cc(C)c(=O)[nH]c4=O)C[C@@H]3OP(=O)(O)OC[C@H]3O[C@@H](n4cc(C)c(=O)[nH]c4=O)C[C@@H]3O[PH](O)(O)OC[C@H]3O[C@@H](n4cc(C)c(=O)[nH]c4=O)C[C@@H]3OP(=O)(O)OC[C@H]3O[C@@H](n4cc(C)c(=O)[nH]c4=O)C[C@@H]3OP(=O)(O)OC[C@H]3O[C@@H](n4cc(C)c(=O)[nH]c4=O)C[C@@H]3O)[C@@H](COC[C@H](COCc3ccc(C#Cc4ccc5ccc6cccc7ccc4c5c67)cc3)OP(=O)(O)O[C@H]3C[C@H](n4cc(C)c(=O)[nH]c4=O)O[C@@H]3COP(=O)(O)O[C@H]3C[C@H](n4cc(C)c(=O)[nH]c4=O)O[C@@H]3COP(=O)(O)O[C@H]3C[C@H](n4ccc(N)nc4=O)O[C@@H]3COP(=O)(O)O[C@H]3C[C@H](n4ccc(N)nc4=O)O[C@@H]3COP(=O)(O)O[C@H]3C[C@H](n4ccc(N)nc4=O)O[C@@H]3COP(=O)(O)O[C@H]3C[C@H](n4ccc(N)nc4=O)O[C@@H]3CO)O2)c(=O)[nH]c1=O |
| 52 | 28 | < 5 | < 5 | 19 | < 5 | 49.5 | 55 | 49.5 | < 5 | Cc1cn([C@H]2C[C@H](OP(=O)(O)OC[C@H]3O[C@@H](n4cc(C)c(=O)[nH]c4=O)C[C@@H]3OP(=O)(O)OC[C@H]3O[C@@H](n4cc(C)c(=O)[nH]c4=O)C[C@@H]3OP(=O)(O)OC[C@H]3O[C@@H](n4ccc(N)nc4=O)C[C@@H]3OP(=O)(O)OC[C@H]3O[C@@H](n4cc(C)c(=O)[nH]c4=O)C[C@@H]3OP(=O)(O)OC[C@H]3O[C@@H](n4cc(C)c(=O)[nH]c4=O)C[C@@H]3OP(=O)(O)OC[C@H]3O[C@@H](n4cc(C)c(=O)[nH]c4=O)C[C@@H]3O[PH](O)(O)OC[C@H]3O[C@@H](n4cc(C)c(=O)[nH]c4=O)C[C@@H]3OP(=O)(O)OC[C@H]3O[C@@H](n4cc(C)c(=O)[nH]c4=O)C[C@@H]3OP(=O)(O)OC[C@H]3O[C@@H](n4cc(C)c(=O)[nH]c4=O)C[C@@H]3O)[C@@H](COP(=O)(O)O[C@H]3C[C@H](n4ccc(N)nc4=O)O[C@@H]3COP(=O)(O)O[C@H]3C[C@H](n4ccc(N)nc4=O)O[C@@H]3COP(=O)(O)O[C@H]3C[C@H](n4ccc(N)nc4=O)O[C@@H]3COP(=O)(O)O[C@H]3C[C@H](n4ccc(N)nc4=O)O[C@@H]3CO)O2)c(=O)[nH]c1=O |
| 53 | 46.5 | 31.5 | 26 | 31.5 | 29.5 | 50.5 | 59.5 | 50.5 | 23 | Cc1cn([C@H]2C[C@H](OP(=O)(O)OC[C@H]3O[C@@H](n4ccc(N)nc4=O)C[C@@H]3OP(=O)(O)OC[C@H]3O[C@@H](n4cc(C)c(=O)[nH]c4=O)C[C@@H]3OP(=O)(O)OC[C@H]3O[C@@H](n4cc(C)c(=O)[nH]c4=O)C[C@@H]3OP(=O)(O)OC[C@H]3O[C@@H](n4cc(C)c(=O)[nH]c4=O)C[C@@H]3O[PH](O)(O)OC[C@H]3O[C@@H](n4cc(C)c(=O)[nH]c4=O)C[C@@H]3OP(=O)(O)OC[C@H]3O[C@@H](n4cc(C)c(=O)[nH]c4=O)C[C@@H]3OP(=O)(O)OC[C@H]3O[C@@H](n4cc(C)c(=O)[nH]c4=O)C[C@@H]3O)[C@@H](COC[C@H](CCOc3ccc(-c4nc5c6ccccc6c6ccccc6c5[nH]4)cc3)OP(=O)(O)O[C@H]3C[C@H](n4cc(C)c(=O)[nH]c4=O)O[C@@H]3COP(=O)(O)O[C@H]3C[C@H](n4cc(C)c(=O)[nH]c4=O)O[C@@H]3COP(=O)(O)O[C@H]3C[C@H](n4ccc(N)nc4=O)O[C@@H]3COP(=O)(O)O[C@H]3C[C@H](n4ccc(N)nc4=O)O[C@@H]3COP(=O)(O)O[C@H]3C[C@H](n4ccc(N)nc4=O)O[C@@H]3COP(=O)(O)O[C@H]3C[C@H](n4ccc(N)nc4=O)O[C@@H]3CO)O2)c(=O)[nH]c1=O |
